Experimental data from ChEMBL document CHEMBL3044653, “Synthesis and herbicidal activity of 2-(substituted phenoxyacetoxy)alkyl-5,5-dimethyl-1,3,2-dioxaphosphinan-2-one” (J Agric Food Chem, 2012).

Columns and labels:
Echinochloa crus-galli [1] = experiment: Post-emergence herbicidal activity against Echinochloa crus-galli (barnyard grass) assessed as inhibition at 150 g/hectare treated at one-leaf stage by green house assay; assay type: functional
How it was run: (§1)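 Monocot weeds were sprayed postemergence in the greenhouse at the one-leaf stage with diluted formulation solutions. Primary dose was 150 g ai/ha, with follow-up doses of 75 and 37.5 g ai/ha for selected compounds. Activity is scored as percent herbicidal damage compared with an untreated control.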

Setaria viridis [2] = experiment: Post-emergence herbicidal activity against Setaria viridis (green foxtail) assessed as inhibition at 150 g/hectare treated at one-leaf stage by green house assay; assay type: functional; how it was run: as §1
Digitaria sanguinalis [3] = experiment: Post-emergence herbicidal activity against Digitaria sanguinalis (hairy crabgrass) assessed as inhibition at 150 g/hectare treated at one-leaf stage by green house assay; assay type: functional; how it was run: as §1
Amaranthus retroflexus [4] = experiment: Post-emergence herbicidal activity against Amaranthus retroflexus assessed as inhibition at 150 g/hectare treated at two-leaf stage by green house assay; assay type: functional
How it was run: (§2)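 Greenhouse postemergence spray of diluted formulation solutions onto broadleaf weeds at the two-leaf stage. Primary screen at 150 g ai/ha, with selected compounds retested at 75 and 37.5 g ai/ha. Abutilon was tested at 150 g ai/ha only. Read-out is percent herbicidal damage relative to an untreated control.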

Eclipta prostrata [5] = experiment: Post-emergence herbicidal activity against Eclipta prostrata assessed as inhibition at 150 g/hectare treated at two-leaf stage by green house assay; assay type: functional; how it was run: as §2
Abutilon theophrasti = experiment: Post-emergence herbicidal activity against Abutilon theophrasti (velvetleaf) assessed as inhibition at 150 g/hectare treated at two-leaf stage by green house assay; assay type: functional; how it was run: as §2
Brassica juncea [6] = experiment: Post-emergence herbicidal activity against Brassica juncea assessed as inhibition at 150 g/hectare treated at two-leaf stage by green house assay; assay type: functional; how it was run: as §2
Brassica juncea [7] = experiment: Post-emergence herbicidal activity against Brassica juncea assessed as inhibition at 75 g/hectare treated at two-leaf stage by green house assay; assay type: functional; how it was run: as §2
Triticum aestivum = experiment: Toxicity in Triticum aestivum (wheat) plant assessed as inhibition at 150 g/hectare; assay type: organism-based; settings: in vivo
How it was run: (§3)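 For crop selectivity, conventional crop varieties were planted in 12 cm diameter plots and given a postemergence treatment at 150 g ai/ha. Injury was scored as percent inhibition, with 0–10% classed as safe to the crop.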

Setaria viridis [8] = experiment: Post-emergence herbicidal activity against Setaria viridis (green foxtail) assessed as inhibition at 37.5 g/hectare treated at one-leaf stage by green house assay; assay type: functional; how it was run: as §1
Echinochloa crus-galli [9] = experiment: Post-emergence herbicidal activity against Echinochloa crus-galli (barnyard grass) assessed as inhibition at 37.5 g/hectare treated at one-leaf stage by green house assay; assay type: functional; how it was run: as §1
Amaranthus retroflexus [10] = experiment: Post-emergence herbicidal activity against Amaranthus retroflexus assessed as inhibition at 37.5 g/hectare treated at two-leaf stage by green house assay; assay type: functional; how it was run: as §2
Oryza sativa = experiment: Toxicity in Oryza sativa (rice) plant assessed as inhibition at 150 g/hectare; assay type: organism-based; settings: in vivo; how it was run: as §3
Digitaria sanguinalis [11] = experiment: Post-emergence herbicidal activity against Digitaria sanguinalis (hairy crabgrass) assessed as inhibition at 75 g/hectare treated at one-leaf stage by green house assay; assay type: functional; how it was run: as §1
Amaranthus retroflexus [12] = experiment: Post-emergence herbicidal activity against Amaranthus retroflexus assessed as inhibition at 75 g/hectare treated at two-leaf stage by green house assay; assay type: functional; how it was run: as §2
Gossypium hirsutum = experiment: Toxicity in Gossypium hirsutum (cotton) plant assessed as inhibition at 150 g/hectare; assay type: organism-based; settings: in vivo; how it was run: as §3
Digitaria sanguinalis [13] = experiment: Post-emergence herbicidal activity against Digitaria sanguinalis (hairy crabgrass) assessed as inhibition at 37.5 g/hectare treated at one-leaf stage by green house assay; assay type: functional; how it was run: as §1
Eclipta prostrata [14] = experiment: Post-emergence herbicidal activity against Eclipta prostrata assessed as inhibition at 37.5 g/hectare treated at two-leaf stage by green house assay; assay type: functional; how it was run: as §2
Eclipta prostrata [15] = experiment: Post-emergence herbicidal activity against Eclipta prostrata assessed as inhibition at 75 g/hectare treated at two-leaf stage by green house assay; assay type: functional; how it was run: as §2
Setaria viridis [16] = experiment: Post-emergence herbicidal activity against Setaria viridis (green foxtail) assessed as inhibition at 75 g/hectare treated at one-leaf stage by green house assay; assay type: functional; how it was run: as §1
Glycine max = experiment: Toxicity in Glycine max (soybean) plant assessed as inhibition at 150 g/hectare; assay type: organism-based; settings: in vivo; how it was run: as §3
Zea mays = experiment: Toxicity in Zea mays (maize) plant assessed as inhibition at 150 g/hectare; assay type: organism-based; settings: in vivo; how it was run: as §3
Brassica juncea [17] = experiment: Post-emergence herbicidal activity against Brassica juncea assessed as inhibition at 37.5 g/hectare treated at two-leaf stage by green house assay; assay type: functional; how it was run: as §2
Brassica napus = experiment: Toxicity in Brassica napus (oilseed rape) assessed as inhibition at 150 g/hectare; assay type: functional; how it was run: as §3
Echinochloa crus-galli [18] = experiment: Post-emergence herbicidal activity against Echinochloa crus-galli (barnyard grass) assessed as inhibition at 75 g/hectare treated at one-leaf stage by green house assay; assay type: functional; how it was run: as §1

Structure (SMILES) | inhibition at 150 g/ha (Echinochloa crus-galli [1]) | inhibition at 150 g/ha (Setaria viridis [2]) | inhibition at 150 g/ha (Digitaria sanguinalis [3]) | inhibition at 150 g/ha (Amaranthus retroflexus [4]) | inhibition at 150 g/ha (Eclipta prostrata [5]) | inhibition at 150 g/ha (Abutilon theophrasti) | inhibition at 150 g/ha (Brassica juncea [6]) | inhibition at 75 g/ha (Brassica juncea [7]) | inhibition (INH) (Triticum aestivum) | inhibition at 37.5 g/ha (Setaria viridis [8]) | inhibition at 37.5 g/ha (Echinochloa crus-galli [9]) | inhibition at 37.5 g/ha (Amaranthus retroflexus [10]) | inhibition at 75 g/ha (Digitaria sanguinalis [11]) | inhibition at 75 g/ha (Amaranthus retroflexus [12]) | inhibition at 37.5 g/ha (Digitaria sanguinalis [13]) | inhibition at 37.5 g/ha (Eclipta prostrata [14]) | inhibition at 75 g/ha (Eclipta prostrata [15]) | inhibition at 75 g/ha (Setaria viridis [16]) | inhibition at 37.5 g/ha (Brassica juncea [17]) | inhibition at 75 g/ha (Echinochloa crus-galli [18]) | further results
Cc1cc(OCC(=O)OC(C)P2(=O)OCC(C)(C)CO2)ccc1Cl (configuration not stated) | 0% | 0% | 0% | 60% | 60% | 70% | 70% |  |  |  |  |  |  |  |  |  |  |  |  |  | 
CC(OC(=O)COc1ccccc1Cl)P1(=O)OCC(C)(C)CO1 (configuration not stated) | 20% | 0% | 0% | 90% | 75% | 70% | 90% |  |  |  |  |  |  |  |  |  |  |  |  |  | 
CC(OC(=O)COc1ccc(Cl)cc1)P1(=O)OCC(C)(C)CO1 (configuration not stated) | 10% | 0% | 0% | 70% | 60% | 70% | 75% |  |  |  |  |  |  |  |  |  |  |  |  |  | 
CC1(C)COP(=O)(C(OC(=O)COc2ccc(Cl)cc2Cl)c2ccc(Cl)cc2Cl)OC1 (configuration not stated) | 0% | 0% | 0% | 80% | 70% | 95% | 100% | 55% | 0% | 0% | 0% | 20% | 0% | 20% | 0% | 30% | 34% | 0% | 50% | 0% | inhibition (INH) (Oryza sativa): 10%; inhibition (INH) (Gossypium hirsutum): 20%; inhibition (INH) (Glycine max): 30%; inhibition (INH) (Zea mays): 10%; inhibition at 150 g/ha (Brassica napus): 40%
CC1(C)COP(=O)(C(OC(=O)COc2ccc(Cl)cc2Cl)c2ccc(Cl)cc2)OC1 (configuration not stated) | 0% | 0% | 0% | 80% | 70% | 90% | 98% | 90% | 0% | 0% | 0% | 30% | 0% | 50% | 0% | 0% | 0% | 0% | 80% | 0% | inhibition (INH) (Oryza sativa): 10%; inhibition (INH) (Gossypium hirsutum): 20%; inhibition (INH) (Glycine max): 20%; inhibition (INH) (Zea mays): 0%; inhibition at 150 g/ha (Brassica napus): 40%
CC(C)C(OC(=O)COc1ccc(Cl)cc1Cl)P1(=O)OCC(C)(C)CO1 (configuration not stated) | 0% | 0% | 0% | 85% | 75% | 95% | 100% | 100% | 10% | 0% | 0% | 30% | 0% | 80% | 0% | 30% | 35% | 0% | 90% | 0% | inhibition (INH) (Oryza sativa): 20%; inhibition (INH) (Gossypium hirsutum): 20%; inhibition (INH) (Glycine max): 30%; inhibition (INH) (Zea mays): 0%; inhibition at 150 g/ha (Brassica napus): 50%
CCCCC(OC(=O)COc1ccc(Cl)cc1Cl)P1(=O)OCC(C)(C)CO1 (configuration not stated) | 0% | 0% | 0% | 85% | 75% | 90% | 100% | 100% | 10% | 0% | 0% | 50% | 0% | 70% | 0% | 30% | 40% | 0% | 90% | 0% | inhibition (INH) (Oryza sativa): 30%; inhibition (INH) (Gossypium hirsutum): 20%; inhibition (INH) (Glycine max): 30%; inhibition (INH) (Zea mays): 0%; inhibition at 150 g/ha (Brassica napus): 40%
CC1(C)COP(=O)(C(OC(=O)COc2ccccc2Cl)c2ccco2)OC1 (configuration not stated) | 0% | 0% | 0% | 85% | 70% | 70% | 90% |  |  |  |  |  |  |  |  |  |  |  |  |  | 
COP(=O)(OC)C(C)OC(=O)COc1ccc(Cl)cc1Cl (configuration not stated) [CLACYFOS] | 0% | 0% | 0% | 96% | 90% | 100% | 85% | 95% |  | 0% | 0% | 70% | 0% | 95% | 0% | 60% | 80% | 0% | 90% | 0% | 
